The results in this text go back to ChEMBL document CHEMBL1130274, “Fibrinogen receptor (GPIIb-IIIa) antagonists derived from 5,6-bicyclic templates. Amidinoindoles, amidinoindazoles, and amidinobenzofurans containing the N-alpha-sulfonamide carboxylic acid function as potent platelet aggregation inhibitors” (J Med Chem, 1997).

What all share (type): protein-complex assay
Experiment [1] addresses Integrin alpha-IIb/beta-3 (Homo sapiens, UniProt P05106+P08514). As to the kind of experiment: Inhibitory activity of fibrinogen binding to purified immobilized glycoprotein (fibrinogen receptor).
In experiment [2] the target is T1, Integrin alpha-V/beta-3 (Homo sapiens, UniProt P05106+P06756). As to the kind of experiment: Inhibition of vitronectin binding to the purified immobilized vitronectin receptor (alpha v, beta 3). The essentials: (§1)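 Solid-phase microtiter assay. Purified integrin (GPIIb-IIIa or αvβ3) was coated at 1 μg/well overnight at 4 °C in Tris pH 7.4 buffer with CaCl2, then blocked with 35 mg/mL BSA for 2–3 h. Biotinylated fibrinogen or vitronectin (20 nM final) plus compound was incubated 3 h at room temperature. Bound ligand was detected with alkaline phosphatase anti-biotin antibody and pNPP at 405 nm.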
T1 sequence (P05106 27-788 limits assumed): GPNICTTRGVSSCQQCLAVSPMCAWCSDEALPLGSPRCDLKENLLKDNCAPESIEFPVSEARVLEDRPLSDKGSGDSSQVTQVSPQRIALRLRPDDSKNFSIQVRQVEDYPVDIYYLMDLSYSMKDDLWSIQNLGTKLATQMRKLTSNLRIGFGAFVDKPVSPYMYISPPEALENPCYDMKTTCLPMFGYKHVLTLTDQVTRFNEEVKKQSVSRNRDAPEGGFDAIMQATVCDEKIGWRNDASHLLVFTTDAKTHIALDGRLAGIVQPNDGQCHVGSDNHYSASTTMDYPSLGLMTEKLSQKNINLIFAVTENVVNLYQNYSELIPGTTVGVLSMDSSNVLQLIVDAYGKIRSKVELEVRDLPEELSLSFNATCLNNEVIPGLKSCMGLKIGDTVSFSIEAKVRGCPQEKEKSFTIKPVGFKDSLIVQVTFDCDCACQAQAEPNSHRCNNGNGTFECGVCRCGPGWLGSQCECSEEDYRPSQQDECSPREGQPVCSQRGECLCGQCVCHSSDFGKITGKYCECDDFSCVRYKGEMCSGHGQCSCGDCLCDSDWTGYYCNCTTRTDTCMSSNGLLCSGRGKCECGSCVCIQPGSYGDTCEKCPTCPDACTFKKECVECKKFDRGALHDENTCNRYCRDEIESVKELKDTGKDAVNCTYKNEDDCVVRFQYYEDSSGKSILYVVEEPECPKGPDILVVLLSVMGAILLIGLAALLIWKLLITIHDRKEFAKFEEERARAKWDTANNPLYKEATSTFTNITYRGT
T1 sequence (P06756 31-889 limits assumed): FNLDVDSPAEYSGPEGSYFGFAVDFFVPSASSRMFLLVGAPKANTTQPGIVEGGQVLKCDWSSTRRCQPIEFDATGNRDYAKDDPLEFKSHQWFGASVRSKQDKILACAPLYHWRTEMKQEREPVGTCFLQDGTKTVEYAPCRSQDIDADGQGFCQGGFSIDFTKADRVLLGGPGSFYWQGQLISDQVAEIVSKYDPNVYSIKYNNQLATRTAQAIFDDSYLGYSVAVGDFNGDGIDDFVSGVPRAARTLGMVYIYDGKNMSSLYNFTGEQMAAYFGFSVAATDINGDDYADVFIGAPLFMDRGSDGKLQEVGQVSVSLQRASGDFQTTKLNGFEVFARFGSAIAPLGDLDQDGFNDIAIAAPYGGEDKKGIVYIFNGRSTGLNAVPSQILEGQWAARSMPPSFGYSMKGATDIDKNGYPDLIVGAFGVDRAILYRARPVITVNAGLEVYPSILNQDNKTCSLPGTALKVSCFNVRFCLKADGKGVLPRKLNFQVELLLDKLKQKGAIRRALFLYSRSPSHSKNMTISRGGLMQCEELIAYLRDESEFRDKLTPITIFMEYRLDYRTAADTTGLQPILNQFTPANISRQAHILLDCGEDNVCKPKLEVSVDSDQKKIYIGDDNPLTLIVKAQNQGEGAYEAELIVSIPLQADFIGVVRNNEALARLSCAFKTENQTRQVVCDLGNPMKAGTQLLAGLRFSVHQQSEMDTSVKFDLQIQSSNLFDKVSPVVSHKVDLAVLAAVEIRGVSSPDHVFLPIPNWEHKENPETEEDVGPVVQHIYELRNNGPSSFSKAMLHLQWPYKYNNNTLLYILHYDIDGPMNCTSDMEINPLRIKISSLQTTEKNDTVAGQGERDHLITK
T1 sequence (P06756 891-1048 limits assumed): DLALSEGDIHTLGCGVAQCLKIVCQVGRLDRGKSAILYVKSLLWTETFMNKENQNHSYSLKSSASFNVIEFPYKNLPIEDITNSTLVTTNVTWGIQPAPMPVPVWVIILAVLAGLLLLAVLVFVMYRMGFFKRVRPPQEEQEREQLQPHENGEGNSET

Experiment [3] deals with T1, Integrin alpha-V/beta-3. Kind of experiment: Inhibition of vitronectin binding to purified immobilized vitronectin receptor alpha v beta3. Put shortly:
as §1

pIC50: −log10 of the molar value.

By pIC50 is commonly meant the negative decadic logarithm of the IC50, by convention in mol/L.

Sequence of Integrin alpha-IIb/beta-3 (P05106 27-788 limits assumed): as the sequence (P05106 27-788 limits assumed) above
Sequence of Integrin alpha-IIb/beta-3 (P08514 32-887 limits assumed): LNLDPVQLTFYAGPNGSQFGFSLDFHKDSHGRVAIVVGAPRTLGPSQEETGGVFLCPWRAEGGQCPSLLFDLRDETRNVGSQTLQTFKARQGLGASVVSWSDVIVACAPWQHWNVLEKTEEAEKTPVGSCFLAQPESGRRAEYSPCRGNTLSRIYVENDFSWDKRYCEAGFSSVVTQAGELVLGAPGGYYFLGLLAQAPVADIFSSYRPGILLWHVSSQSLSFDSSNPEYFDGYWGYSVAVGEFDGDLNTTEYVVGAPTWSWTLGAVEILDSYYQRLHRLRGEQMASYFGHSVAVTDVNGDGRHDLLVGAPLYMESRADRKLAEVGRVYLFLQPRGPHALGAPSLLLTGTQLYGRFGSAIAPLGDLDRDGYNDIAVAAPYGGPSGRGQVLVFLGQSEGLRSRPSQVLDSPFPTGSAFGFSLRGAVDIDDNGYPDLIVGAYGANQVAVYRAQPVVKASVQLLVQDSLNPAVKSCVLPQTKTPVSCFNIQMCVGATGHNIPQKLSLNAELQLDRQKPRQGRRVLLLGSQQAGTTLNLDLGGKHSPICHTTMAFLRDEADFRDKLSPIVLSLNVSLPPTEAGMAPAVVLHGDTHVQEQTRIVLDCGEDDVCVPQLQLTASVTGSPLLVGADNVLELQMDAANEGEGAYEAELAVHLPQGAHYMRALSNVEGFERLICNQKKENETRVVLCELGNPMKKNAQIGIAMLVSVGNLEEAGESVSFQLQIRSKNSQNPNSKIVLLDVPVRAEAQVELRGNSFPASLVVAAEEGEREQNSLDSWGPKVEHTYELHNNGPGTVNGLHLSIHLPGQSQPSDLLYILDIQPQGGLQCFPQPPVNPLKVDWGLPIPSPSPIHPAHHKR
Sequence of Integrin alpha-IIb/beta-3 (P08514 891-1039 limits assumed): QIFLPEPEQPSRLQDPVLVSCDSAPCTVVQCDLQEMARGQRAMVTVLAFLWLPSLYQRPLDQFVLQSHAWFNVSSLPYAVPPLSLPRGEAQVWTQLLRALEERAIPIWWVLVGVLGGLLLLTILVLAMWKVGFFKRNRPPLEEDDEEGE

On to `N=C(N)c1ccc2oc(C(=O)NCCC(=O)NC[C@H](NS(=O)(=O)c3ccccc3)C(=O)O)cc2c1`, for which the pIC50 is 8.74 in experiment [1] and less than 4.00 at Integrin alpha-V/beta-3 [2]. For `C#CC(CC(=O)O)NC(=O)CCNC(=O)c1cc2cc(C(=N)N)ccc2o1` (stereo not given), the pIC50 is 7.40 in experiment [1] and less than 4.00 on Integrin alpha-V/beta-3 [2]. The like results for `N=C(N)c1ccc2oc(C(=O)NCCC(=O)NC[C@H](NS(=O)(=O)c3ccc(I)cc3)C(=O)O)cc2c1` were, in that order, 8.70 and less than 4.00.

For `N=C(N)c1ccc2[nH]c(C(=O)NC(CC(=O)NC(CC(=O)O)c3ccccc3)C(F)(F)F)cc2c1` (stereo not given), the pIC50 in experiment [1] was 5.00. Molecule `N=C(N)c1ccc2[nH]c(C(=O)NCCC(=O)NC(CC(=O)O)c3ccccc3)cc2c1` (stereo not given) showed a negative logarithm of the IC50 (pIC50) in experiment [1] of 6.00. In the case of `N=C(N)c1ccc2oc(C(=O)NCCC(=O)NC(CC(=O)O)c3ccccc3)cc2c1` (stereo not given), the figures for the pIC50 (in experiment [1]; at Integrin alpha-V/beta-3 [2]) were 6.82 and 4.22, respectively.

Consider `N=C(N)c1ccc2[nH]c(C(=O)NCC(=O)NC(CC(=O)O)c3ccccc3)cc2c1` (stereo not given), for which, in experiment [1], the pIC50 is 5.00.

Regarding `COc1ccc(C(CC(=O)O)NC(=O)CCNC(=O)c2cc3cc(C(=N)N)ccc3o2)cc1OC` (stereo not given), the pIC50 in experiment [1] is 7.40. Regarding `N=C(N)c1ccc2oc(C(=O)NCCC(=O)NC(CC(=O)O)c3cc(F)ccc3F)cc2c1` (stereo not given), the pIC50 is 6.90 in experiment [1] and less than 4.00 at Integrin alpha-V/beta-3 [2]. Consider `N=C(N)c1ccc2[nH]c(C(=O)N3CCC(C(=O)NC(CC(=O)O)c4ccccc4)CC3)cc2c1` (stereo not given), for which the pIC50 in experiment [1] is 5.22. `N=C(N)c1ccc2oc(C(=O)NCCC(=O)NCCC(=O)O)cc2c1`: the negative-log IC50 (pIC50) in experiment [1] is 7.70; on Integrin alpha-V/beta-3 [2] it was less than 4.00. Regarding `N=C(N)c1ccc2oc(C(=O)NCCC(=O)NC(CC(=O)O)C(F)(F)F)cc2c1` (stereo not given), the negative-log IC50 (pIC50) in experiment [1] is 7.40; on Integrin alpha-V/beta-3 [2], less than 4.00. Regarding `N=C(N)c1ccc2oc(C(=O)NCCC(=O)NC(CC(=O)O)c3cc(F)cc(F)c3)cc2c1` (stereo not given), the pIC50 in experiment [1] was 7.00; on Integrin alpha-V/beta-3 [2], less than 4.00. The matching figures for `CN(CCC(=O)NC(CC(=O)O)c1ccccc1)C(=O)c1cc2cc(C(=N)N)ccc2o1` (stereo not given): 6.82 and less than 4.00. Regarding `CCCCS(=O)(=O)N[C@@H](CNC(=O)CCNC(=O)c1cc2cc(C(=N)N)ccc2o1)C(=O)O`, the pIC50 was 8.70 in experiment [1] and less than 4.00 at Integrin alpha-V/beta-3 [2]. The like results for `CN(C)c1cccc2c(S(=O)(=O)N[C@@H](CNC(=O)CCNC(=O)c3cc4cc(C(=N)N)ccc4o3)C(=O)O)cccc12` were, in that order, 8.70 and less than 4.00. For `N=C(N)c1ccc2[nH]c(C(=O)Nc3cccc(C(=O)NC(CC(=O)O)c4ccccc4)c3)cc2c1` (stereo not given), in experiment [1], the pIC50 is 4.30.

The molecule `N=C(N)c1ccc2oc(C(=O)N3CCC[C@@H]3C(=O)NC(CC(=O)O)c3ccccc3)cc2c1` (stereo not given in full) showed a pIC50 in experiment [1] of 6.00. Consider `N=C(N)c1ccc2oc(C(=O)NCCC(=O)NC[C@H](N)C(=O)O)cc2c1`, for which the figures for the pIC50 (in experiment [1]; at Integrin alpha-V/beta-3 [2]) were 7.40 and less than 4.00, respectively. The matching figures for `N=C(N)c1ccc2oc(C(=O)NCCC(=O)NC(CC(=O)O)c3cccnc3)cc2c1` (stereo not given): 7.40 and 4.00. The molecule `N=C(N)c1ccc2oc(C(=O)N3Cc4ccccc4CC3C(=O)NC(CC(=O)O)c3ccccc3)cc2c1` (stereo not given) showed a pIC50 in experiment [1] of 6.30. Same read-out and setting: the same measure for `CC(C)(NC(=O)c1cc2cc(C(=N)N)ccc2[nH]1)C(=O)NC(CC(=O)O)c1ccccc1` (stereo not given): less than 4.00.

For the molecule `N=C(N)c1ccc2oc(C(=O)NCCC(=O)NC(CC(=O)O)c3ccc(F)c(F)c3)cc2c1` (stereo not given), the pIC50 is 6.70 in experiment [1] and less than 4.00 on Integrin alpha-V/beta-3 [2]. For `CN(CC(=O)NC(CC(=O)O)c1ccccc1)C(=O)c1cc2cc(C(=N)N)ccc2[nH]1` (stereo not given), the pIC50 in experiment [1] is 5.00. On to `N=C(N)c1ccc2oc(C(=O)NCC(=O)NC(CC(=O)O)c3ccccc3)cc2c1` (stereo not given), for which the pIC50 in experiment [1] was 6.52.

As for `CC(CC(=O)NC(CC(=O)O)c1ccccc1)NC(=O)c1cc2cc(C(=N)N)ccc2[nH]1` (stereo not given), the pIC50 was 5.60 in experiment [1] and 3.90 at Integrin alpha-V/beta-3 [2]. For the molecule `CN(CCC(=O)NC(CC(=O)O)c1ccccc1)C(=O)c1cc2cc(C(=N)N)ccc2[nH]1` (stereo not given), the pIC50 on Integrin alpha-V/beta-3 [3] is less than 4.00; in experiment [1] it was 7.70. In turn, `N=C(N)c1ccc2oc(C(=O)N3CCCC(C(=O)NC(CC(=O)O)c4ccccc4)C3)cc2c1` (stereo not given) gave a pIC50 in experiment [1] of 6.40. Regarding `CCCCS(=O)(=O)NC(CNC(=O)CCNC(=O)c1c[nH]c2cc(C(=N)N)ccc12)C(=O)O` (stereo not given), the pIC50 in experiment [1] was 8.70; on Integrin alpha-V/beta-3 [2], less than 4.00.

In the case of `CCCCS(=O)(=O)NC(CNC(=O)CCNC(=O)c1[nH]nc2cc(C(=N)N)ccc12)C(=O)O` (stereo not given), the pIC50 in experiment [1] was 8.70; on Integrin alpha-V/beta-3 [2], less than 4.00. For `CC(CC(=O)NC(CC(=O)O)c1ccccc1)NC(=O)c1cc2cc(C(=N)N)ccc2o1` (stereo not given), the pIC50 in experiment [1] was 7.70; at Integrin alpha-V/beta-3 [2], less than 4.00.
